The target in experiment [1] is T1, 2-amino-4-hydroxy-6-hydroxymethyldihydropteridine pyrophosphokinase (Escherichia coli (strain K12), UniProt P26281).
T1 sequence (P26281 whole entry): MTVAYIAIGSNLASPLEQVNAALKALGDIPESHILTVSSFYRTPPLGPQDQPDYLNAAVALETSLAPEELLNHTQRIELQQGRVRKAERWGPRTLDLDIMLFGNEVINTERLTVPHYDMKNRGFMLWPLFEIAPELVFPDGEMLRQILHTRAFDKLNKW
Put plainly: Inhibition of GST-tagged Escherichia coli HPPK expressed in Escherichia coli using 6-hydroxymethyl-7,8-dihydropterin hydrochloride as substrate after 20 mins by luminescence assay. The method, boiled down: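 GST tag cleaved from E. coli HPPK; 5 ng enzyme used. Reaction contained 0.75 µM dihydropterin substrate, 0.75 µM ATP, 100 mM Tris-HCl pH 8.5, 10 mM MgCl2, 10 mM BME, 0.01% Tween 20, 0.01% BSA and 5% DMSO. Ran 20 min at 23 °C. Remaining ATP read by Kinase-Glo luminescence.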

Experiment [2] addresses T1, 2-amino-4-hydroxy-6-hydroxymethyldihydropteridine pyrophosphokinase. Put plainly: Binding affinity to GST-tagged Escherichia coli HPPK expressed in Escherichia coli by SPR assay based alternative equilibrium affinity method in presence of AMP-CPP. The method, boiled down: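 E. coli HPPK expressed as a GST fusion, with the tag removed by thrombin. Minimally biotinylated and captured on a neutravidin chip. SPR run at 20 °C in 20 mM Tris pH 8.5, 100 mM NaCl, 10 mM MgCl2, 1 mM TCEP, 10% glycerol, 5% DMSO, with 2 µM AMPCPP. Compounds injected as a 3-fold series from 100 µM at 80 µL/min. Data double-referenced and fitted to a 1:1 model.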
Background: SPR reads the build-up and loss of mass on a sensor chip optically.

Experiment [3] deals with T2, 2-amino-4-hydroxy-6-hydroxymethyldihydropteridine pyrophosphokinase (Escherichia coli (strain K12)) (UniProt P26281).
T2 sequence (whole entry): T1 sequence (P26281 whole entry)
Put plainly: Inhibition of GST-tagged Escherichia coli HPPK expressed in Escherichia coli using 6-hydroxymethyl-7,8-dihydropterin hydrochloride as substrate at 250 uM after 20 mins by luminescence assay. The method, boiled down:
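GST tag cleaved from E. coli HPPK; 5 ng enzyme used. Reaction contained 0.75 µM dihydropterin substrate, 0.75 µM ATP, 100 mM Tris-HCl pH 8.5, 10 mM MgCl2, 10 mM BME, 0.01% Tween 20, 0.01% BSA and 5% DMSO. Compound present at 250 µM. Ran 20 min at 23 °C. Unconsumed ATP read by Kinase-Glo luminescence and reported as % inhibition.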

Experiment [4] deals with T2, 2-amino-4-hydroxy-6-hydroxymethyldihydropteridine pyrophosphokinase (Escherichia coli (strain K12)). Put plainly: Binding affinity to GST-tagged Escherichia coli HPPK expressed in Escherichia coli by SPR assay in absence of AMP-CPP. The method, boiled down: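 Thrombin-cleaved EcHPPK (GST removed), minimally biotinylated and captured (~3000–3700 RU) on a neutravidin chip. SPR at 20 °C, no AMPCPP, in 20 mM Tris pH 8.5, 100 mM NaCl, 10 mM MgCl2, 1 mM TCEP, 0.005% Tween20, 10% glycerol, 5% DMSO. Compounds run as 3-fold dilution series. Data double-referenced, solvent-corrected, fitted to a 1:1 model for K_D.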

Experiment [5] has the same target. In words: Binding affinity to GST-tagged Escherichia coli HPPK expressed in Escherichia coli by ITC method.

Active and inactive are the calls of the source. No cut-off for these calls is given here.

Consider `Nc1nc2nc(SCC(=O)c3ccc(O)cc3)[nH]c2c(=O)[nH]1`, for which inhibition in experiment [1] was half-maximal at 82 µM (IC50). Also, the Kd (in general, the free concentration of one partner at which half of the binding sites on the other are occupied at equilibrium, for simple one-to-one binding) in experiment [2] is 5.8 µM. Further, the inhibition (usually the relative decrease from the control value, in per cent) in experiment [3] is 77%. As for `N#Cc1ccc(CSc2nc3nc(N)[nH]c(=O)c3[nH]2)cc1`, in experiment [4], the result was inactive. Also, the IC50 (as a rule, the midpoint of a concentration-inhibition curve) in experiment [1] is 254 µM. Also, the Kd in experiment [2] worked out at 29 µM. This compound came in with an inhibition in experiment [3] of 53%.

For `Nc1nc2[nH]c(S)nc2c(=O)[nH]1`, the Kd in experiment [2] is more than 100 µM. Moreover, the inhibition in experiment [3] stood at 18%.

`Nc1nc2[nH]cnc2c(=S)[nH]1`: the inhibition in experiment [3] turned out to be 51%.

Take `Cc1ccc(C(=O)CSc2nc3nc(N)[nH]c(=O)c3[nH]2)cc1`: the IC50 in experiment [1] was 64 µM. Moreover, the dissociation constant Kd in experiment [2] turned out to be 6.7 µM. The inhibition in experiment [3] was found to be 80%.

In experiment [3], `Nc1nc2nc(SCCN3CCOCC3)[nH]c2c(=O)[nH]1` gave an inhibition of 7%. In the case of `Nc1nc2nc[nH]c2c(=O)[nH]1` [GUANINE], the dissociation constant (Kd) in experiment [2] is 38 µM. On to `Nc1nc(O)c2nc(SCC(=O)N3CCOCC3)[nH]c2n1`, for which the inhibition in experiment [3] was found to be 6%. On the same count and under the same terms, the value for `Nc1nc2nc(SCC(=O)c3ccc(OCCN4CCOCC4)cc3)[nH]c2c(=O)[nH]1` was 5%. `Nc1nc2nc(SCC(=O)c3ccc(F)cc3)[nH]c2c(=O)[nH]1` displayed an IC50 in experiment [1] of 79 µM. The Kd in experiment [2] is 11.2 µM. In experiment [3], this compound came in with an inhibition of 73%. `COc1ccccc1C(=O)CSc1nc2nc(N)[nH]c(=O)c2[nH]1` yielded an inhibition in experiment [3] of 12%.

`Nc1nc2nc(SCC(=O)c3ccccc3)[nH]c2c(=O)[nH]1`: in experiment [4], the outcome was inactive. This compound also showed an IC50 in experiment [1] of 139 µM. Besides, the Kd in experiment [2] was found to be 9.7 µM. Also, the inhibition in experiment [3] stood at 75%. As for `Nc1nc(O)nc2nc[nH]c12` [ISOGUANINE], in experiment [2], the dissociation constant (Kd) stood at 7.5 µM. In the case of `Cc1ccccc1C(=O)CSc1nc2nc(N)[nH]c(=O)c2[nH]1`, the IC50 in experiment [1] is 243 µM. Besides, the dissociation constant (Kd) in experiment [2] was found to be 18.9 µM. The compound further displayed an inhibition in experiment [3] of 48%. The corresponding values for `Cc1cccc(C(=O)CSc2nc3nc(N)[nH]c(=O)c3[nH]2)c1` are 51 µM, 5.9 µM and 77%. The corresponding values for `N#Cc1ccc(C(=O)CSc2nc3nc(N)[nH]c(=O)c3[nH]2)cc1` are 88 µM, 39 µM and 68%. In experiment [3], `Nc1nc2[nH]cnc2c(=O)[nH]1` yielded an inhibition of 48%.

Turning to `COc1ccc(C(=O)CSc2nc3nc(N)[nH]c(=O)c3[nH]2)cc1`, in experiment [1], the IC50 came out at 44 µM. Moreover, the Kd in experiment [2] was found to be 14.5 µM. In experiment [3], this compound returned an inhibition of 74%. As for `NC1N=C(O)c2nc(CO)cnc2N1` (centres undefined), the result in experiment [5] was Active. `CC(Sc1nc2nc(N)[nH]c(=O)c2[nH]1)C(=O)c1ccccc1` (centres undefined) came in with an inhibition in experiment [3] of 10%. For the compound `Cc1nc2c(=O)[nH]c(N)nc2[nH]1`, the dissociation constant Kd in experiment [2] stood at 18 µM. Take `Cc1ccc(C(=O)C(C)Sc2nc3nc(N)[nH]c(=O)c3[nH]2)cc1` (centres undefined): the inhibition in experiment [3] turned out to be 13%. Still for that read-out and setting: the value for `Nc1nc2nc(SC(=O)c3ccc(F)cc3)[nH]c2c(=O)[nH]1` was 16%.
